“And” between values parts separate entries of the source, which are not always exact repeats. Identical values can stand only once.
Tested on: HEK-293T
Assay: Multiplex assay against HEK293T
Format: toxicity, cell-based
Settings: human, number of replicates 2
How it was run: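 Values for tubulin, mitochondrial-mass and membrane-permeability phenotypes are per cents of cells with healthy nuclei. These cells were identified by CellPathfinder machine-learning gating of live cells that had been stained at seeding with Hoechst33342, BioTracker Green Microtubule Cytoskeleton Dye, MitoTracker Red and Annexin V Alexa Fluor 680 and imaged on a CQ1 microscope at 37°C and 5% CO2 after compound addition. The gating first set Hoechst high-intensity objects apart from normal cells, then split normal cells into healthy, pyknosed or fragmented nuclei, and pyknosed cells into mitotic or apoptotic.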

[1] = 12 h, 1 µM, compound concentration 1 uM
[2] = 12 h, 10 µM, compound concentration 10 uM
[3] = 24 h, 1 µM, compound concentration 1 uM
[4] = 24 h, 10 µM, compound concentration 10 uM
[5] = 48 h, 1 µM, compound concentration 1 uM
[6] = 48 h, 10 µM, compound concentration 10 uM

For `CCc1cnn2c(NCc3ccc[n+]([O-])c3)cc(N3CCCCC3CCO)nc12` (stereo unspecified), the “Population Apoptotic (%)” value [1] was 70% and 62%, the “Population Fragmented Nuclei (%)” value [1] was 3% and 2% and the “Population Healthy Nuclei (%)” value [1] was 83% and 90%. For the same molecule, the “Population Hoechst High Intensity Objects (%)” value [1] was 9% and 7%, the “Population Membrane Permeable-Phenotype (%)” value [1] was 0% and 1% and the “Population Mitochondria Different-Phenotype (%)” value [1] was 47% and 51%. The “Population Mitotic Cells (%)” value [1] was 29% and 37%, the “Population Normal (%)” value [1] was 90% and 92% and the “Population Pyknosed Nuclei (%)” value [1] was 12% and 7%. For the same molecule, the “Population Tubulin-Different-Phenotype (%)” value [1] was 70% and 75%, the “Total Cell Count” value [1] was 349 and 339 and the “Population Apoptotic (%)” value [2] was 52% and 86%. For the same molecule, the “Population Fragmented Nuclei (%)” value [2] was 3%, the “Population Healthy Nuclei (%)” value [2] was 89% and 90% and the “Population Hoechst High Intensity Objects (%)” value [2] was 13%. For the same molecule, the “Population Membrane Permeable-Phenotype (%)” value [2] was 2% and 1%, the “Population Mitochondria Different-Phenotype (%)” value [2] was 59% and 57% and the “Population Normal (%)” value [2] was 86%. For the same molecule, the “Population Pyknosed Nuclei (%)” value [2] was 7% and 6%, the “Population Tubulin-Different-Phenotype (%)” value [2] was 86% and the “Total Cell Count” value [2] was 345 and 378. For the same molecule, the “Population Apoptotic (%)” value [3] was 74% and 68%, the “Population Fragmented Nuclei (%)” value [3] was 3% and 2% and the “Population Healthy Nuclei (%)” value [3] was 86%. For the same molecule, the “Population Hoechst High Intensity Objects (%)” value [3] was 10% and 11%, the “Population Membrane Permeable-Phenotype (%)” value [3] was 1% and 0% and the “Population Mitochondria Different-Phenotype (%)” value [3] was 60% and 52%. For the same molecule, the “Population Mitotic Cells (%)” value [3] was 25% and 31%, the “Population Normal (%)” value [3] was 89% and 88% and the “Population Pyknosed Nuclei (%)” value [3] was 10% and 11%. For the same molecule, the “Population Tubulin-Different-Phenotype (%)” value [3] was 70% and 67%, the “Total Cell Count” value [3] was 295 and 327 and the “Population Apoptotic (%)” value [4] was 47% and 79%. For the same molecule, the “Population Fragmented Nuclei (%)” value [4] was 4% and 3%, the “Population Healthy Nuclei (%)” value [4] was 88% and the “Population Hoechst High Intensity Objects (%)” value [4] was 18% and 17%. For the same molecule, the “Population Membrane Permeable-Phenotype (%)” value [4] was 0%, the “Population Mitochondria Different-Phenotype (%)” value [4] was 70% and 67% and the “Population Mitotic Cells (%)” value [4] was 52% and 20%. For the same molecule, the “Population Normal (%)” value [4] was 81% and 82%, the “Population Pyknosed Nuclei (%)” value [4] was 6% and 8% and the “Population Tubulin-Different-Phenotype (%)” value [4] was 83% and 85%. For the same molecule, the “Total Cell Count” value [4] was 300 and 355, the “Population Apoptotic (%)” value [5] was 68% and 80% and the “Population Fragmented Nuclei (%)” value [5] was 4% and 3%. For the same molecule, the “Population Healthy Nuclei (%)” value [5] was 85% and 80%, the “Population Hoechst High Intensity Objects (%)” value [5] was 11% and 13% and the “Population Membrane Permeable-Phenotype (%)” value [5] was 0%. For the same molecule, the “Population Mitochondria Different-Phenotype (%)” value [5] was 71% and 75%, the “Population Mitotic Cells (%)” value [5] was 32% and 19% and the “Population Normal (%)” value [5] was 88% and 86%. The “Population Pyknosed Nuclei (%)” value [5] was 10% and 16%, the “Population Tubulin-Different-Phenotype (%)” value [5] was 74% and 67% and the “Total Cell Count” value [5] was 268 and 257. For the same molecule, the “Population Apoptotic (%)” value [6] was 43% and 68%, the “Population Fragmented Nuclei (%)” value [6] was 1% and 5% and the “Population Healthy Nuclei (%)” value [6] was 91% and 87%. For the same molecule, the “Population Hoechst High Intensity Objects (%)” value [6] was 19% and 20%, the “Population Membrane Permeable-Phenotype (%)” value [6] was 1% and 0% and the “Population Mitochondria Different-Phenotype (%)” value [6] was 74% and 73%. The “Population Mitotic Cells (%)” value [6] was 56% and 31%, the “Population Normal (%)” value [6] was 80% and 79% and the “Population Pyknosed Nuclei (%)” value [6] was 6% and 7%. The “Population Tubulin-Different-Phenotype (%)” value [6] was 83% and the “Total Cell Count” value [6] was 292 and 309.
In the case of `COc1cccc(Cn2cc(C(=O)Nc3ccc(C)c(S(=O)(=O)N4CCOCC4)c3)c(-c3ccc(C)cc3)n2)c1`, the “Population Apoptotic (%)” value [1] is reported as 39% and 54%, the “Population Fragmented Nuclei (%)” value [1] is reported as 2% and the “Population Healthy Nuclei (%)” value [1] is reported as 81% and 84%. For the same molecule, the “Population Hoechst High Intensity Objects (%)” value [1] was 5% and 4%, the “Population Membrane Permeable-Phenotype (%)” value [1] was 6% and 4% and the “Population Mitochondria Different-Phenotype (%)” value [1] was 25% and 22%. The “Population Mitotic Cells (%)” value [1] was 60% and 45%, the “Population Normal (%)” value [1] was 94% and 95% and the “Population Pyknosed Nuclei (%)” value [1] was 15% and 12%. The “Population Tubulin-Different-Phenotype (%)” value [1] was 76%, the “Total Cell Count” value [1] was 633 and 601 and the “Population Apoptotic (%)” value [2] was 35% and 56%. The “Population Fragmented Nuclei (%)” value [2] was 1% and 3%, the “Population Healthy Nuclei (%)” value [2] was 83% and the “Population Hoechst High Intensity Objects (%)” value [2] was 6% and 7%. The “Population Membrane Permeable-Phenotype (%)” value [2] was 21% and 19%, the “Population Mitochondria Different-Phenotype (%)” value [2] was 24% and 26% and the “Population Mitotic Cells (%)” value [2] was 64% and 43%. For the same molecule, the “Population Normal (%)” value [2] was 93% and 92%, the “Population Pyknosed Nuclei (%)” value [2] was 14% and 13% and the “Population Tubulin-Different-Phenotype (%)” value [2] was 84% and 87%. For the same molecule, the “Total Cell Count” value [2] was 611 and 568, the “Population Apoptotic (%)” value [3] was 46% and 42% and the “Population Fragmented Nuclei (%)” value [3] was 5% and 4%. The “Population Healthy Nuclei (%)” value [3] was 84% and 87%, the “Population Hoechst High Intensity Objects (%)” value [3] was 9% and 6% and the “Population Membrane Permeable-Phenotype (%)” value [3] was 5% and 6%. The “Population Mitochondria Different-Phenotype (%)” value [3] was 13% and 12%, the “Population Mitotic Cells (%)” value [3] was 53% and 57% and the “Population Normal (%)” value [3] was 90% and 93%. The “Population Pyknosed Nuclei (%)” value [3] was 9% and 8%, the “Population Tubulin-Different-Phenotype (%)” value [3] was 59% and the “Total Cell Count” value [3] was 851 and 807. The “Population Apoptotic (%)” value [4] was 34% and 50%, the “Population Fragmented Nuclei (%)” value [4] was 3% and 2% and the “Population Healthy Nuclei (%)” value [4] was 81% and 83%. The “Population Hoechst High Intensity Objects (%)” value [4] was 8%, the “Population Membrane Permeable-Phenotype (%)” value [4] was 19% and 22% and the “Population Mitochondria Different-Phenotype (%)” value [4] was 21% and 22%. The “Population Mitotic Cells (%)” value [4] was 65% and 50%, the “Population Normal (%)” value [4] was 91% and the “Population Pyknosed Nuclei (%)” value [4] was 15% and 13%. For the same molecule, the “Population Tubulin-Different-Phenotype (%)” value [4] was 90%, the “Total Cell Count” value [4] was 684 and 610 and the “Population Apoptotic (%)” value [5] was 27% and 29%. For the same molecule, the “Population Fragmented Nuclei (%)” value [5] was 8%, the “Population Healthy Nuclei (%)” value [5] was 87% and 85% and the “Population Hoechst High Intensity Objects (%)” value [5] was 9%. For the same molecule, the “Population Membrane Permeable-Phenotype (%)” value [5] was 7%, the “Population Mitochondria Different-Phenotype (%)” value [5] was 3% and 4% and the “Population Mitotic Cells (%)” value [5] was 72% and 70%. For the same molecule, the “Population Normal (%)” value [5] was 90%, the “Population Pyknosed Nuclei (%)” value [5] was 4% and 5% and the “Population Tubulin-Different-Phenotype (%)” value [5] was 39% and 45%. The “Total Cell Count” value [5] was 1564 and 1391, the “Population Apoptotic (%)” value [6] was 23% and 62% and the “Population Fragmented Nuclei (%)” value [6] was 5%. The “Population Healthy Nuclei (%)” value [6] was 86% and 83%, the “Population Hoechst High Intensity Objects (%)” value [6] was 9% and the “Population Membrane Permeable-Phenotype (%)” value [6] was 26% and 27%. The “Population Mitochondria Different-Phenotype (%)” value [6] was 13% and 12%, the “Population Mitotic Cells (%)” value [6] was 76% and 37% and the “Population Normal (%)” value [6] was 90%. The “Population Pyknosed Nuclei (%)” value [6] was 7% and 10%, the “Population Tubulin-Different-Phenotype (%)” value [6] was 87% and 91% and the “Total Cell Count” value [6] was 752 and 689.

Source: ChEMBL document CHEMBL5303300, “EUbOPEN Chemogenomics Library - Multiplex” (2023)
